Measurements as given in ChEMBL document CHEMBL3286180, “Efficacious inhaled PDE4 inhibitors with low emetic potential and long duration of action for the treatment of COPD” (J Med Chem, 2014).
Converted amounts (≈) assume the structure as drawn. Blank lines part the entries; values can stand above or below the molecule they belong to. The source made the active and inactive calls. No cut-off for these calls is given here.

Legend:
[1] = biological target: 3',5'-cyclic-AMP phosphodiesterase 4B (Homo sapiens, UniProt Q07343); assay: Inhibition of human recombinant PDE4B using [3H]cAMP by packard topcount scintillation counting analysis
Chain of 3',5'-cyclic-AMP phosphodiesterase 4B (Q07343 whole entry): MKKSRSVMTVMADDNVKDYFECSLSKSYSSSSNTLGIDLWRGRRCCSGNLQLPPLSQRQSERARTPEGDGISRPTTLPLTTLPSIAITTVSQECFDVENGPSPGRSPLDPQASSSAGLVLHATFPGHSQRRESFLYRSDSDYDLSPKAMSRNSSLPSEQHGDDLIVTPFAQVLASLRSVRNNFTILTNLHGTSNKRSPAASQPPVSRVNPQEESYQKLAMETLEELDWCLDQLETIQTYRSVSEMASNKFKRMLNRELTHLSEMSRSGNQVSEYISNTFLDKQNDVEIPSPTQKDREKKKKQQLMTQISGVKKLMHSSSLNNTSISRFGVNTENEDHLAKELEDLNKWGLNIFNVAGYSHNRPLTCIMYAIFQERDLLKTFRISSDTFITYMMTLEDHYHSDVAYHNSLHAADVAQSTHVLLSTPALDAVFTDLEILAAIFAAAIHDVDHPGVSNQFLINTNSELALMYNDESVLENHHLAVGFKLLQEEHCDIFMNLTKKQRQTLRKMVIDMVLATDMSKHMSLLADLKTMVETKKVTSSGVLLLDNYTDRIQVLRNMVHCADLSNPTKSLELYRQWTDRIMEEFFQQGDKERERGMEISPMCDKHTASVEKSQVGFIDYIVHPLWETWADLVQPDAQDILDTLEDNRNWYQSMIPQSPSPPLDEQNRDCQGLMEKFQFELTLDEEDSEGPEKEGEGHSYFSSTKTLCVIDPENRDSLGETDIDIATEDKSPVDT

[2] = Lipophilicity, log D of the compound; assay type: physicochemical; conditions: octanol/water
PBMC = assay: Antiinflammatory activity in human PBMC assessed as inhibition of LPS-induced TNFalpha production after 20 hrs by fluorescence linked immunosorbant assay; assay type: functional, cell-based
[3] = Aqueous solubility of the compound at pH 7.4; assay type: physicochemical; conditions: aqueous medium
[4] = Fraction unbound in human plasma; assay type: ADME, cell-free
Rattus norvegicus [5] = assay: Antiinflammatory activity in Sprague-Dawley rat assessed as inhibition of LPS-induced bronchoalveolar lavage neutrophils measured as LPS duration at 0.03 to 3 mg/ml, inhalation administered as nebulized suspension; assay type: functional, organism-based
Summary of the method: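 Duration protocol: rats received a nose-only inhalation of nebulized aqueous compound solution 12 h before LPS challenge. Dose is expressed as mg/mL nebulizer concentration. Readout was LPS-induced pulmonary neutrophilia, with terminal lung concentration (nM) measured. Groups held 8−10 animals per treatment.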

[6] = Fraction unbound in rat plasma; assay type: ADME, cell-free
[7] = Volume of distribution at steady state in rat at 1 mg/kg, iv; assay type: ADME, organism-based; design: dose 1 mg/kg, route intravenous; conditions: in vivo, read-out: Vdss
Blood = assay: tissue or blood; conditions: Rattus norvegicus, 20 h, read-out: pIC50 (converted)
[8] = Intrinsic clearance in rat hepatocytes measured per 10^6 cells; assay type: ADME, cell-based, Hepatocyte; conditions: read-out: CLH
Rattus norvegicus [9] = assay: Antiinflammatory activity in Sprague-Dawley rat assessed as inhibition of LPS-induced bronchoalveolar lavage neutrophils at 145 to 5238 particles/cm'3, inhalation administered as dry powder; assay type: functional, organism-based
Rattus norvegicus [10] = assay: Antiinflammatory activity in Sprague-Dawley rat assessed as inhibition of LPS-induced bronchoalveolar lavage neutrophils at 0.03 to 3 mg/ml, inhalation administered as nebulized suspension; assay type: functional, organism-based
Summary of the method: (§1)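 Rats were given the compound as an aqueous nebulized aerosol by nose-only inhalation 30 min before LPS challenge. Dose is expressed as mg/mL nebulizer concentration. Lung neutrophilia was the readout, and terminal lung concentration (nM) was measured. Groups held 8−10 animals per treatment.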

[11] = Half life in rat at 1 mg/kg, iv; assay type: ADME, organism-based; design: dose 1 mg/kg, route intravenous; conditions: in vivo
Summary of the method: (§2)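 Rat pharmacokinetics were run at 1 mg/kg, given iv or by intratracheal instillation, with 2−3 animals per study.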

Rattus norvegicus [12] = assay: Antiinflammatory activity in Sprague-Dawley rat assessed as inhibition of LPS-induced bronchoalveolar lavage neutrophils at lung exposure 1000 to 6000 particles/cm'3, inhalation administered as dry powder; assay type: functional, organism-based
[13] = Intrinsic clearance in human liver microsomes; assay type: ADME; conditions: read-out: CLH
[14] = Clearance in rat at 1 mg/kg, iv; assay type: ADME, organism-based; design: dose 1 mg/kg, route intravenous; conditions: in vivo; summary of the method: as §2
Cytochrome P450 2C9 = Cytochrome P450 2C9 (Homo sapiens, UniProt P11712); assay: Inhibition of CYP2C9 (unknown origin); assay type: ADME
Chain of Cytochrome P450 2C9 (P11712 whole entry): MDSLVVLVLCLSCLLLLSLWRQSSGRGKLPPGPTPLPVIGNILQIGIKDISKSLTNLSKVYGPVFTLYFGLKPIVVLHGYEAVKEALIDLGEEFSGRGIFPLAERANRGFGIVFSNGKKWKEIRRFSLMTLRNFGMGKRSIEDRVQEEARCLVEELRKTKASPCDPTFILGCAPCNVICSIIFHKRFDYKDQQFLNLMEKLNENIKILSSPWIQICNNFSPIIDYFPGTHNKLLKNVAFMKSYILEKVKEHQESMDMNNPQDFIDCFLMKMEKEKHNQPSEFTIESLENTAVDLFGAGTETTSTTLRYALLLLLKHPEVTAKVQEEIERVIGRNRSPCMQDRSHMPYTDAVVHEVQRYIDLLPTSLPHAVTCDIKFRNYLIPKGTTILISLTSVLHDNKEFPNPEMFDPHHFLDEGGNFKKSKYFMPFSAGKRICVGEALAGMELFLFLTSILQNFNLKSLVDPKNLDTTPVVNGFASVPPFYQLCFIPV

Cytochrome P450 3A4 = Cytochrome P450 3A4 (Homo sapiens, UniProt P08684); assay: Inhibition of CYP3A4 (unknown origin); assay type: ADME
Chain of Cytochrome P450 3A4 (P08684 whole entry): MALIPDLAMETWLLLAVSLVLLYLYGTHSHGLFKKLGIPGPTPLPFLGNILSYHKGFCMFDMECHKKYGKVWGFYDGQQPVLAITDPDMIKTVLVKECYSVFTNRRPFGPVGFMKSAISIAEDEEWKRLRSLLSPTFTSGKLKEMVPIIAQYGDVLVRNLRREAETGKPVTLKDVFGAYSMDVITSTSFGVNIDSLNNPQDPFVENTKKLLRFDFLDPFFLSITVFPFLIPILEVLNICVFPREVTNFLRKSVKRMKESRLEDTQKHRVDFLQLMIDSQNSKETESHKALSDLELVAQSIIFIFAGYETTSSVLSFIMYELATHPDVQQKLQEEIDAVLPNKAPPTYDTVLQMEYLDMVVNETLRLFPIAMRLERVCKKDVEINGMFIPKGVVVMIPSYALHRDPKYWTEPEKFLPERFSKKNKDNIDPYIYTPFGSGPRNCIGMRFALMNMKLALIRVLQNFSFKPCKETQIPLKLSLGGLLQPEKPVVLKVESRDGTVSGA

Cytochrome P450 1A2 = biological target: T1, Cytochrome P450 1A2 (Homo sapiens, UniProt P05177); assay: Inhibition of CYP1A2 (unknown origin); assay type: ADME
T1 sequence (P05177 whole entry): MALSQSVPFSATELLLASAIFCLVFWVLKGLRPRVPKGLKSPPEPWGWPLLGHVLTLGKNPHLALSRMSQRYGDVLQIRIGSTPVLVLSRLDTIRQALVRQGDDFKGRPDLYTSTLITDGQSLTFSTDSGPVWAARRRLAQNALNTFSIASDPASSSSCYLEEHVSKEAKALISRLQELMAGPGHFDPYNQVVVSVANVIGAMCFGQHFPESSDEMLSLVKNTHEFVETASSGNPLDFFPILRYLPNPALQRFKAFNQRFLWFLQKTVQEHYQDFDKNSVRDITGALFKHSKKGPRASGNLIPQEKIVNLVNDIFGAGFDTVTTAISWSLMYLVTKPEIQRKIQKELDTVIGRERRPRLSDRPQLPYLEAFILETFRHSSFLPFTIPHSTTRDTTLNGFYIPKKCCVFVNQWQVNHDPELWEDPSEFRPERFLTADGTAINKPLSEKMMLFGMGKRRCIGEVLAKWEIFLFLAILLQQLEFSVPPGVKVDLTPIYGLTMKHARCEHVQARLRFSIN

Cytochrome P450 2D6 = Cytochrome P450 2D6 (Homo sapiens, UniProt P10635); assay: Inhibition of CYP2D6 (unknown origin); assay type: ADME
Chain of Cytochrome P450 2D6 (P10635 whole entry): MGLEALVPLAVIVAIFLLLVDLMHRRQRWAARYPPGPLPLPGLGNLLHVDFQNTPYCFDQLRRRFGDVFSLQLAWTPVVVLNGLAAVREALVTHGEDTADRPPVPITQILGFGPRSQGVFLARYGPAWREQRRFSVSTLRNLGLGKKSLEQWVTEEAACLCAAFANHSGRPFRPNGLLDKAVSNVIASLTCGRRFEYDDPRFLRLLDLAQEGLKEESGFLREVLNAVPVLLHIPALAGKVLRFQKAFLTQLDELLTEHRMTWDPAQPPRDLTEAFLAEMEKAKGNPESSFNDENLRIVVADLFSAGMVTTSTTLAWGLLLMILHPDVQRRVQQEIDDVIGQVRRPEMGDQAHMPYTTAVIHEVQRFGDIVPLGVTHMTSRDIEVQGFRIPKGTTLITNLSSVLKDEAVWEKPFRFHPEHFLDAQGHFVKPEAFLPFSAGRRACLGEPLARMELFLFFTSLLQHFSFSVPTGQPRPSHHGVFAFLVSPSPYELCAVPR

Rattus norvegicus [15] = assay: Apparent volume of distribution in rat at 1 mg/kg, iv; assay type: ADME, organism-based; design: dose 1 mg/kg, route intravenous; conditions: in vivo; summary of the method: as §2
Cytochrome P450 2C19 = Cytochrome P450 2C19 (Homo sapiens, UniProt P33261); assay: Inhibition of CYP2C19 (unknown origin); assay type: ADME
Chain of Cytochrome P450 2C19 (P33261 whole entry): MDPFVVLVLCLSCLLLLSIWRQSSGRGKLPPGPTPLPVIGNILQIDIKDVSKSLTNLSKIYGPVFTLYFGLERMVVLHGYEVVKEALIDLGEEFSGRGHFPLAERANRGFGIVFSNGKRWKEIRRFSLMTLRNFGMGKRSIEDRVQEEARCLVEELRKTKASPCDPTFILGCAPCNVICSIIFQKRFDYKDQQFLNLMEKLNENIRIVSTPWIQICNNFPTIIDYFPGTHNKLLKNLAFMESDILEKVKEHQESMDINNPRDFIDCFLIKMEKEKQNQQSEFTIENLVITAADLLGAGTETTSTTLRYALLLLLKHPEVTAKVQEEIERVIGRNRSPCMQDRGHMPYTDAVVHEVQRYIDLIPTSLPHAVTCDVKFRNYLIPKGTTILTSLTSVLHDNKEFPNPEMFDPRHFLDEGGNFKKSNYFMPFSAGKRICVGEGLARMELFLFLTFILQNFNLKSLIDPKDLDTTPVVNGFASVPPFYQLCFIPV

Rattus norvegicus [16] = assay: Antiinflammatory activity in Sprague-Dawley rat assessed as inhibition of LPS-induced bronchoalveolar lavage neutrophils at 1 mg/ml, inhalation administered as nebulized suspension; assay type: functional, organism-based; summary of the method: as §1

Compound: Cc1csc(C(=O)N[C@H]2CC[C@@H](NC(=O)c3cc(F)cnc3Oc3cccc(-c4ccc(CN5C[C@@H](C)N[C@@H](C)C5)cc4)c3)CC2)n1
IC50 [1]: 0.0316 nM

Compound: CN(C)Cc1cc(O)ccc1-c1cccc(Oc2ncc(F)cc2C(=O)N[C@H]2CC[C@@H](NC(=O)c3cccc4ocnc34)CC2)c1
IC50 [1]: 0.316 nM

Compound: Cc1cc(C)n2ncc(C(=O)N[C@H]3CC[C@@H](NC(=O)c4cc(F)cnc4Oc4cccc(-c5ccc(O)cc5CN5CCOCC5)c4)CC3)c2n1
IC50 [1]: 0.0501 nM

Compound: Cc1cc(C(=O)N[C@H]2CC[C@@H](NC(=O)c3cc(F)cnc3Oc3cccc(-c4ccc(O)c(CN5C[C@@H](C)N[C@@H](C)C5)c4)c3)CC2)nn1C
logD [2]: 2.3
IC50 (PBMC): 0.0316 nM
solubility [3]: 970 µM (≈ 650 µg/mL)
fraction unbound [4]: 0.16

Compound: Cc1csc(C(=O)N[C@H]2CC[C@@H](NC(=O)c3cc(F)cnc3Oc3cccc(-c4ccc(CN5C[C@@H](C)N[C@@H](C)C5)cc4CN4CCOCC4)c3)CC2)n1.O=C(O)C(F)(F)F
solubility [3]: > 1400 µM

Compound: C[C@@H]1CN(Cc2ccc(-c3cccc(Oc4ncc(F)cc4C(=O)N[C@H]4CC[C@@H](NC(=O)c5ncccc5O)CC4)c3)cc2)C[C@H](C)N1
IC50 [1]: 0.126 nM

Compound: Cc1cccc2nc(C(=O)N[C@H]3CC[C@@H](NC(=O)c4cc(F)cnc4Oc4cccc(-c5ccc(CN6CCC(N7CCCC7)CC6)cc5)c4)CC3)cn12
Vd [7]: 60 L/kg
IC50 (Cytochrome P450 2C9): > 1000 nM
inhibition (Rattus norvegicus [16]): Active
IC50 (Cytochrome P450 3A4): > 1000 nM
IC50 (Cytochrome P450 1A2): > 1000 nM
IC50 (Cytochrome P450 2D6): > 1000 nM
half-life [11]: 12 h
logD [2]: 3.2
IC50 (PBMC): 0.251 nM
solubility [3]: > 1400 µM
IC50 [1]: 0.0398 nM
clearance [14]: 79 mL/min/kg
Vz/F (Rattus norvegicus [15]): 80 L/kg
fraction unbound [4]: 0.02
IC50 (Cytochrome P450 2C19): > 1000 nM

Further lines, with some results ahead:

IC50 [1]: 0.316 nM
Compound: O=C(N[C@H]1CC[C@@H](NC(=O)c2nc3ccccc3[nH]c2=O)CC1)c1cc(F)cnc1Oc1cccc(-c2ccc(O)cc2CN2CCOCC2)c1

fraction unbound [6]: 0.017
Vd [7]: 22 L/kg
IC50 (Blood): 39.8 nM
hepatocyte CLint [8]: 76 µL/min/1e6 cells
half-life [11]: 7.6 h
logD [2]: 4.4
solubility [3]: < 1 µM
IC50 [1]: 0.631 nM
microsomal CLint [13]: 116 µL/min/mg
clearance [14]: 97 mL/min/kg
fraction unbound [4]: 0.0017
Compound: Cc1ccc(O)c(C(=O)N[C@H]2CC[C@@H](NC(=O)c3cc(F)cnc3Oc3ccc(F)c(F)c3)CC2)c1 [UK-500001]
inhibition (Rattus norvegicus [5]): inactive
inhibition (Rattus norvegicus [9]): Active
inhibition (Rattus norvegicus [10]): inactive
IC50 (PBMC): 3.98 nM
inhibition (Rattus norvegicus [12]): Active

logD [2]: 2.2
solubility [3]: > 1500 µM
fraction unbound [4]: 0.35
Compound: Cc1cc(C(=O)N[C@H]2CC[C@@H](NC(=O)c3cc(F)cnc3Oc3cccc(-c4cc(O)cc(CN5C[C@@H](C)N[C@@H](C)C5)c4)c3)CC2)nn1C
IC50 (PBMC): 0.398 nM

Vd [7]: 14 L/kg
IC50 (Cytochrome P450 2C9): > 1000 nM
IC50 (Cytochrome P450 3A4): > 1000 nM
IC50 (Cytochrome P450 1A2): > 1000 nM
IC50 (Cytochrome P450 2D6): > 1000 nM
half-life [11]: 5.3 h
logD [2]: 2.7
solubility [3]: 460 µM (≈ 317 µg/mL)
clearance [14]: 61 mL/min/kg
Vz/F (Rattus norvegicus [15]): 28 L/kg
fraction unbound [4]: 0.012
IC50 (Cytochrome P450 2C19): > 1000 nM
Compound: Cc1cccc2nc(C(=O)N[C@H]3CC[C@@H](NC(=O)c4cc(F)cnc4Oc4cccc(-c5ccc(CN6C[C@@H](C)N[C@@H](C)C6)cc5)c4)CC3)cn12
IC50 (PBMC): 0.126 nM
